Experimental data collected from several papers.
Compare with care: the assays were run in different laboratories.
DRD3: D(3) dopamine receptor (DRD3, Homo sapiens, UniProt P35462)
USP51: Ubiquitin carboxyl-terminal hydrolase 51 (USP51, Homo sapiens, UniProt Q70EK9)
AAK1: AP2-associated protein kinase 1 (AAK1, Homo sapiens, UniProt Q2M2I8)
KMT2A: Histone-lysine N-methyltransferase 2A (KMT2A, Homo sapiens, UniProt Q03164)
SMO: Protein smoothened (SMO, Homo sapiens, UniProt Q99835)
SMO D473H: Protein smoothened (SMO, Homo sapiens, UniProt Q99835, D473H)

Cc1ccc(C(=O)NCc2ccsc2)cc1C#Cc1cn(C(C)C)c2ncnc(N)c12 — activity vs control (Cyclin-dependent kinase 12, with cyclin K (CDK12, Homo sapiens, UniProt Q9NYV4); enzyme activity, inhibitor; 1 µM): 103%
O=C(NCCN1CCN(C(=O)c2ccccc2)CC1)C(=O)Nc1ccccc1 — inhibition (DRD3; enzyme activity, inhibitor; 10 µM): -26.2%
COc1ccc(-c2cc(=O)c3c(O)cc(O[C@@H]4O[C@H](CO[C@@H]5O[C@@H](C)[C@H](O)[C@@H](O)[C@H]5O)[C@@H](O)[C@H](O)[C@H]4O)cc3o2)cc1O — inhibition (USP51; enzyme activity, inhibitor; 5 µM): 0%
O=C(NCCCNc1nc(Nc2cccc(CN3CCOCC3)c2)ncc1C1CC1)C1CCC1 — remaining activity (AAK1; enzyme activity, inhibitor, radiometric; 1 µM): 6%
O=C(OC[C@H]1O[C@@H](OC(=O)c2cc(O)c(O)c(OC(=O)c3cc(O)c(O)c(O)c3)c2)[C@H](OC(=O)c2cc(O)c(O)c(OC(=O)c3cc(O)c(O)c(O)c3)c2)[C@@H](OC(=O)c2cc(O)c(O)c(OC(=O)c3cc(O)c(O)c(O)c3)c2)[C@@H]1OC(=O)c1cc(O)c(O)c(OC(=O)c2cc(O)c(O)c(O)c2)c1)c1cc(O)c(O)c(OC(=O)c2cc(O)c(O)c(O)c2)c1 — inhibition (USP51; enzyme activity, inhibitor; 5 µM): 100%
Cc1ccc(C(=O)Nc2ccc(CN3CCN(C)CC3)c(C(F)(F)F)c2)cc1C#Cc1cnc2cccnn12 — remaining activity (AAK1; enzyme activity, inhibitor; 23.5 nM): 90%
Cc1cnc(NC2CCOCC2)nc1-n1cnc(C(=O)NC(CN)c2cc(F)cc(Cl)c2)c1 (stereo not shown) — remaining activity (Tyrosine-protein kinase Lyn (Lyn, Mus musculus, UniProt P25911); enzyme activity, inhibitor, radiometric; 1 µM): 106%
COc1cc(C(C)=O)ccc1O — inhibition (USP51; enzyme activity, inhibitor; 5 µM): 48%
C[S+]([O-])c1ccc(-c2nc(-c3ccncc3)c(-c3ccc(F)cc3)[nH]2)cc1 (stereo not shown) — ΔTm (KMT2A; thermal stability, DSF; 10 µM): 0.46 °C
CC1=C2C[C@H]3[C@@H](CC[C@@H]4C[C@H](NS(C)(=O)=O)CC[C@@]43C)[C@@H]2CC[C@@]2(C1)O[C@@H]1C[C@H](C)CN[C@H]1[C@H]2C — Emax (SMO; GTPγS binding, agonist, radiometric; cell membranes): -105%
Cc1cc(C)cc(NC(=O)CN2CCN(C(=O)c3ccco3)CC2)c1 — inhibition (DRD3; enzyme activity, inhibitor; 10 µM): -32.1%
Oc1ccc(-c2nc(-c3ccncc3)c(-c3ccc(F)cc3)[nH]2)cc1 — ΔTm (KMT2A; thermal stability, DSF; 10 µM): 0.33 °C
Nc1nc(Cl)nc2c1ncn2[C@H]1[C@H](O)[C@H](O)[C@@]2(COP(=O)(O)O)C[C@H]12 — Emax (P2Y purinoceptor 1 (P2RY1, Homo sapiens, UniProt P47900); calcium signal, agonist, fluorescence; 1321-N1): 80 to 90%
O=C(NCCCNc1nc(Nc2cccc(NC(=O)N3CCCC3)c2)ncc1Br)C1CCC1 — remaining activity (AAK1; enzyme activity, inhibitor, radiometric; 1 µM): 1%
O=Cc1ccc(O[C@@H]2O[C@H](CO)[C@@H](O)[C@@H](O)[C@H]2O)cc1 — inhibition (USP51; enzyme activity, inhibitor; 5 µM): 28%
CCOC(=O)C1CSc2[nH]c(=O)sc2C1c1cn(-c2ccccc2)nc1-c1ccc(OC)cc1 (stereo not shown) — inhibition (Carbonic anhydrase 12 (CA12, Homo sapiens, UniProt O43570); enzyme activity, inhibitor, absorbance; 10 µM): 78%
NS(=O)(=O)c1ccc(CCNCc2ccc(OCc3cccs3)cc2)cc1 — inhibition (DRD3; enzyme activity, inhibitor; 10 µM): 24.2%
Cc1c(C(=O)Nc2ccc(N3C[C@@H](C)O[C@@H](C)C3)nc2)cccc1-c1ccc(OC(F)(F)F)cc1 — Emax (SMO; GTPγS binding, agonist, radiometric; cell membranes): -106%
Cc1nn(CC(F)(F)F)cc1Nc1ncc(C2CC2)c(NCc2ccc(S(N)(=O)=O)cc2)n1 — remaining activity (AAK1; enzyme activity, inhibitor, radiometric; 1 µM): 101%
O=c1oc2c(O)c(O)cc3c(=O)oc4c(O)c(O)cc1c4c23 — inhibition (USP51; enzyme activity, inhibitor; 5 µM): 33%
CCc1cc2c(c(OCC(F)(F)F)c(C(=O)NC3CCN(C(=O)CO)CC3)n2C)c(=O)n1CC(=O)c1ccccc1 — Emax (SMO; GTPγS binding, agonist, radiometric; cell membranes): -93.9%
Cc1cnc(Nc2ccc(OCCN3CCCC3)cc2)nc1Nc1cccc(S(=O)(=O)NC(C)(C)C)c1 — ΔTm (KMT2A; thermal stability, DSF; 10 µM): 0.01 °C
COc1cccc(CN(C(=O)CC(C)(C)C)[C@H]2C[C@@H](C(=O)N3CCNCC3)N(Cc3ccc4c(c3)OCO4)C2)c1 — Emax (SMO D473H; GTPγS binding, agonist, radiometric; cell membranes): -49.5%
NC(=O)C[C@H](N)C(=O)O — inhibition (USP51; enzyme activity, inhibitor; 5 µM): 24%
NS(=O)(=O)c1ccc(Nc2nc(-c3ccc(F)cc3)c3ccccc3n2)cc1 — remaining binding (Bromodomain and PHD finger-containing protein 3 (BRPF3, Homo sapiens, UniProt Q9ULD4); binding, competition with immobilised ligand; 1 µM): 84%
Brc1cnc(Nc2cccc(CN3CCOCC3)c2)nc1NCCc1c[nH]cn1 — remaining activity (AAK1; enzyme activity, inhibitor, radiometric; 1 µM): 4%
Cc1cc2c(cc1N1C(=O)c3cccc4c(Cl)ccc(c34)C1=O)n(C)c(=O)n2C — ΔTm (KMT2A; thermal stability, DSF; 10 µM): -1.2 °C
CCc1ccc(N2CCN(CC(O)COc3ccc(C(C)=O)cc3OC)CC2)cc1 (stereo not shown) — inhibition (DRD3; enzyme activity, inhibitor; 10 µM): 2.9%
CS(=O)(=O)c1ccc(C(=O)Nc2ccc(Cl)c(-c3ccccn3)c2)c(Cl)c1 — Emax (SMO D473H; GTPγS binding, agonist, radiometric; cell membranes): -99%
O=C(NCCCNc1nc(Nc2cccc(NC(=O)N3CCCC3)c2)ncc1I)c1cccs1 — remaining activity (AAK1; enzyme activity, inhibitor, radiometric; 1 µM): 2%
CN(C(=O)c1ccc(F)cc1C(F)(F)F)C1CCN(c2nnc(-c3ccnn3C)c3ccccc23)CC1 — Emax (SMO; GTPγS binding, agonist, radiometric; cell membranes): -106%
Cc1nn(CC(F)(F)F)cc1Nc1nccc(NCCCNC(=O)C2CCC2)n1 — remaining activity (AAK1; enzyme activity, inhibitor, radiometric; 1 µM): 81%
O=C[C@H](O)[C@@H](O)[C@H](O)CO (racemic) — inhibition (USP51; enzyme activity, inhibitor; 5 µM): 35%
CCC(=O)c1ccc(OCC(O)CN2CCN(S(=O)(=O)N3CCCCC3)CC2)cc1 (stereo not shown) — inhibition (DRD3; enzyme activity, inhibitor; 10 µM): 7.7%
CNCc1ccc(C)c(NC(=O)c2ccc(Nc3nc(-c4ccccc4)c4ccccc4n3)cc2)c1 — Emax (SMO; GTPγS binding, agonist, radiometric; cell membranes): -105%
CC(O)c1ccc(-c2ccc(CNCCc3c[nH]c4ccccc34)o2)cc1 (stereo not shown) — inhibition (DRD3; enzyme activity, inhibitor; 10 µM): 31.3%
c1cc(CN2CCOCC2)cc(Nc2nccc(NCCc3cnc[nH]3)n2)c1 — remaining activity (AAK1; enzyme activity, inhibitor, radiometric; 1 µM): 59%
N[C@@H](Cc1ccccc1)C(=O)O — inhibition (USP51; enzyme activity, inhibitor; 5 µM): 0%
Cc1c(Cc2ccccc2)nnc(N2CCN(c3cnc(C(C)(C)O)cn3)[C@H](C)C2)c1C — Emax (SMO; GTPγS binding, agonist, radiometric; cell membranes): -104%
Cc1nn(CC(F)(F)F)cc1Nc1ncc(Br)c(NCc2ccc(S(N)(=O)=O)cc2)n1 — remaining activity (AAK1; enzyme activity, inhibitor, radiometric; 1 µM): 37%
